Results from different studies.
Protocols differ between the studies behind these lines.

CONc1ccnc(Nc2cccc(-c3cccnc3)c2)n1  Papp (PAMPA; 50 nM, 30 min): 1300 ×10⁻⁶ cm/s
c1ccc(-c2nc(N3CCCC3c3ccccn3)c3ccccc3n2)nc1 (stereo not shown)  Papp (PAMPA; 10 µM, 3 h, pH 7.4): 21.4 ×10⁻⁶ cm/s
CC1(C)CC[C@]2(C)CC[C@]3(C)[C@H]4CC=C5[C@@H](CC[C@H](O)C5(C)C)[C@]4(C)CC[C@@]3(C)[C@@H]2C1  IC50 (HCT-116; cell growth or viability, WST-1): 66.5 µM
COC(=O)c1c(C)ncn1CC(c1c[nH]c2ccc(C)cc12)c1c[nH]c2ccc(C)cc12  CC50 (DH82; cell growth or viability, MTS; 24 h): > 20 µM
CCOC(=O)[C@@]12C[C@@H]1[C@@H](n1ccc3c(NC)nc(C#Cc4ccc(Cl)s4)nc31)[C@H](O)[C@@H]2O  AUC(0-t) (male Sprague-Dawley rat, plasma; oral, 1 mg/kg): 34 ng·h/mL
CC(=O)O[C@@H]1c2c(ccc3ccc(=O)oc23)OC(C)(C)[C@@H]1OC(=O)C1(C)OC1C (stereo partly shown)  IC50 (HCT-116; cell growth or viability, WST-1): 49.9 µM
Cn1ccnc1CNc1nc(-c2ccccn2)nc2ccccc12  Papp (PAMPA; 10 µM, 3 h, pH 7.4): 27 ×10⁻⁶ cm/s
CCCCCCCCCCCCCCCCOP(=O)([O-])OCC[N+](C)(C)C  CC50 (DH82; cell growth or viability, MTS; 24 h): > 20 µM
c1ccc(C2CCN(c3nc(-c4cnn5c4CCCC5)nc4ccccc34)C2)nc1 (stereo not shown)  Papp (PAMPA; 10 µM, 3 h, pH 7.4): 36.7 ×10⁻⁶ cm/s
CC(C)Nc1ccnc(Nc2cccc(-c3cc[nH]n3)c2)n1  Papp (PAMPA; 50 nM, 30 min): 1740 ×10⁻⁶ cm/s
